From article PMC11795718 (Angewandte Chemie (International Ed. in English), 2024)

Legend:
h-15-LOX-1 = biological target: T1, h-15-LOX-1 (Homo sapiens, UniProt P16050); assay: Michaelis-Menten / Lineweaver-Burk kinetics; assay type: biochemical
T1 sequence (P16050 1-662): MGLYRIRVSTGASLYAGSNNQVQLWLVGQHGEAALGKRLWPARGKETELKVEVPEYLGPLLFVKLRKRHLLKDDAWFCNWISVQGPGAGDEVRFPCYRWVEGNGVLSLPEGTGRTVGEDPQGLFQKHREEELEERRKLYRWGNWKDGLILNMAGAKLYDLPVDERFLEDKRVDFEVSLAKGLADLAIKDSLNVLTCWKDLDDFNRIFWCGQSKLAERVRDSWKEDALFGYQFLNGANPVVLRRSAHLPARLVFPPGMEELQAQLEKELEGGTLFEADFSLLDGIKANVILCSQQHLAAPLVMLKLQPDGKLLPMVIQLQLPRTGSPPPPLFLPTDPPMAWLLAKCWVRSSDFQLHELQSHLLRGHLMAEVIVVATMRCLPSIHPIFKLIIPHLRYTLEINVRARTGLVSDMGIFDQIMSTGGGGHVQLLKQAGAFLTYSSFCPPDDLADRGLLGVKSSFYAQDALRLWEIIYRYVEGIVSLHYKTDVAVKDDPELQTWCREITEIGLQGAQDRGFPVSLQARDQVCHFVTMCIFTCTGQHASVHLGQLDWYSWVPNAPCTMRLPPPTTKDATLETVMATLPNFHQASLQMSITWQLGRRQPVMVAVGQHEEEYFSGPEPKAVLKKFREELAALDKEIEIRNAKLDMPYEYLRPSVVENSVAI

[1] = test system: 15‐LOX‐1 in RAW 264.7 cells; assay: cell-based competition assay; set-up: species or system murine; details: for competition with BAM10 labelling, 10-fold competitor: 5 μM BAM10, competitor 10-fold (50 μM); for competition with BAM10 labelling, equimolar competitor: 5 μM BAM10, equimolar concentration of competitor
soybean LOX = soybean LOX inhibition; assay type: biochemical; details: selectivity
purified 15‐LOX‐1 [2] = biological target: T2, purified 15‐LOX‐1 (Homo sapiens, UniProt P16050); assay: MS-based proteomics of covalent modification; assay type: binding; details: adduct after preincubation with purified 15-LOX-1
T2 sequence (P16050 1-662): T1 sequence (P16050 1-662)

C. elegans = assay: growth and imaging of BAM10-treated C. elegans; assay type: in vivo, Caenorhabditis elegans; details: 5 μM BAM10, competitor 50 μM, co-treated plates
purified 15‐LOX‐1 [3] = biological target: T2, purified 15‐LOX‐1; assay: fluorescence labeling of recombinant purified 15-LOX-1; assay type: binding; details: applied prior to the probe BAM10
Method in brief: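 Recombinant purified human 15‑LOX‑1 was incubated briefly with the fluorescent probe, then acetone‑precipitated, leaving excess probe in the supernatant; fluorescence of the labelled protein was read. For the dot‑blot, enzyme with or without pre‑incubation with a reference inhibitor was probe‑treated; controls lacked enzyme. Duplicates (n=2).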

RAW 264.7 cells = assay: imaging-based cell permeability and retention assay; set-up: species or system murine; details: live RAW 264.7 cells, timeframe of the experiment
Method in brief: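 Live RAW 264.7 cells were treated in situ on the confocal microscope with the fluorescein‑tagged probe at room temperature. Images were recorded immediately and continuously to follow cellular uptake over time.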

SMILES	competition with BAM10 labelling, 10-fold competitor [1]	competition with BAM10 labelling, equimolar competitor [1]	competition with BAM10 fluorescence in the pharynx (C. elegans)	further results
CC#CCC#CCCCC=O [BAM1]	–	–	–	type of inhibition (Lineweaver–Burk plots) (h-15-LOX-1): noncompetitive inhibition
CC#CCC#CCCCC=NNc1ccccc1 [BAM3]	reduction of BAM10 fluorescence intensity	not significant	reduced BAM10 fluorescence intensity	difference in inhibitory potency in favor of human 15-LOX-1 over soybean LOX (soybean LOX): 4 fold; mass increase of tryptic peptide [YTLEINVRAR] (amino acids 395–404) (purified 15‐LOX‐1 [2]): 230 Da
CCCCNC(=O)c1cc(-c2ccccc2)sc1N [ThioLox, reference compound]	decreased almost to background levels	not significant	reduced BAM10 fluorescence intensity	effect on BAM10 labeling of the enzyme (dot-blot) (purified 15‐LOX‐1 [3]): reduced labeling of the enzyme
O=C1OC2(c3ccc(O)cc3Oc3cc(O)ccc32)c2ccccc21 [fluorescein]	–	–	–	cell permeability (RAW 264.7 cells): impermeable
